In ChEMBL document CHEMBL4393740, “Preparation and biological evaluation of soluble tetrapeptide epoxyketone proteasome inhibitors” (Bioorg Med Chem, 2019):

Tests used:
[1] = molecular target: T1, Proteasome Macropain subunit MB1 (Homo sapiens, UniProt P28074); assay: Inhibition of human chymotrypsin-like activity of 20S proteasome using Suc-LLVY-AMC as substrate pre-incubated for 10 mins followed by substrate addition and measured after 1 hr by spectrofluorimetry
T1 sequence (P28074 whole entry): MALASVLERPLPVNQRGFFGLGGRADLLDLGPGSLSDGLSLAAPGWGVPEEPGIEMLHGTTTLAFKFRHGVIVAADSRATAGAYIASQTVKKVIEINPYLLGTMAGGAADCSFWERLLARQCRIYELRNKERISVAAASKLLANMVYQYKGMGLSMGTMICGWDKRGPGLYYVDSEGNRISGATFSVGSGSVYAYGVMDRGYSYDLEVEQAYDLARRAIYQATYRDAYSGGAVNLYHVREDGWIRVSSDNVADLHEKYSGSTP

RPMI-8226 = assay: Cytotoxicity against human RPMI8226 cells assessed as cell viability measured after 72 hrs by celltiter96 aqueous cell proliferation assay; type: functional, cell-based; conditions: RPMI-8226, 72 h
Method in brief: (§1)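 Suspension cells in log phase plated at 5000 (RPMI8226) or 10000 (U266B1) cells per well. Viability read after 72 h by MTS-type CellTiter 96 AQueous One assay on a plate reader. IC50 reported, three repeats.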

U-266 = assay: Cytotoxicity against human U266B1 cells assessed as cell viability measured after 72 hrs by celltiter96 aqueous cell proliferation assay; type: functional, cell-based; conditions: U-266, 72 h; method in brief: as §1
[2] = Half life in human liver microsomes at 1 uM pre-incubated for 5 mins followed by NADP+ addition and measured up to 20 mins by LC-MS analysis; type: ADME, Microsome
Method in brief: (§2)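 Mixture held 1 µM compound, 0.5 mg/mL microsomal protein (in-house pooled Balb/c mouse or pooled human), 100 mM Tris-HCl pH 7.4, and an NADPH-generating system (5 mM isocitric acid, 0.2 U/mL isocitric dehydrogenase, 5 mM MgCl2, 1 mM NADP+). Preincubated 5 min at 37 °C, started with NADP+, sampled at 0, 5, 10, 20 min. Quenched with cold acetonitrile containing 1 µM phenytoin internal standard. Compound loss measured by LC-MS/MS. Controls omitted NADPH and/or microsomes.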

[3] = Intrinsic clearance in monkey liver microsomes at 1 uM pre-incubated for 5 min followed by NADP+ addition and measured up to 20 mins by LC-MS analysis; type: ADME, Macaca mulatta, Microsome; conditions: rhesus monkey, read-out: CLH
[4] = molecular target: Voltage-gated inwardly rectifying potassium channel KCNH2 (Homo sapiens, UniProt Q12809); assay: Inhibition of human ERG in HEK293 cells assessed as effect on QT interval; type: cell-based
Voltage-gated inwardly rectifying potassium channel KCNH2, sequence (Q12809 whole entry): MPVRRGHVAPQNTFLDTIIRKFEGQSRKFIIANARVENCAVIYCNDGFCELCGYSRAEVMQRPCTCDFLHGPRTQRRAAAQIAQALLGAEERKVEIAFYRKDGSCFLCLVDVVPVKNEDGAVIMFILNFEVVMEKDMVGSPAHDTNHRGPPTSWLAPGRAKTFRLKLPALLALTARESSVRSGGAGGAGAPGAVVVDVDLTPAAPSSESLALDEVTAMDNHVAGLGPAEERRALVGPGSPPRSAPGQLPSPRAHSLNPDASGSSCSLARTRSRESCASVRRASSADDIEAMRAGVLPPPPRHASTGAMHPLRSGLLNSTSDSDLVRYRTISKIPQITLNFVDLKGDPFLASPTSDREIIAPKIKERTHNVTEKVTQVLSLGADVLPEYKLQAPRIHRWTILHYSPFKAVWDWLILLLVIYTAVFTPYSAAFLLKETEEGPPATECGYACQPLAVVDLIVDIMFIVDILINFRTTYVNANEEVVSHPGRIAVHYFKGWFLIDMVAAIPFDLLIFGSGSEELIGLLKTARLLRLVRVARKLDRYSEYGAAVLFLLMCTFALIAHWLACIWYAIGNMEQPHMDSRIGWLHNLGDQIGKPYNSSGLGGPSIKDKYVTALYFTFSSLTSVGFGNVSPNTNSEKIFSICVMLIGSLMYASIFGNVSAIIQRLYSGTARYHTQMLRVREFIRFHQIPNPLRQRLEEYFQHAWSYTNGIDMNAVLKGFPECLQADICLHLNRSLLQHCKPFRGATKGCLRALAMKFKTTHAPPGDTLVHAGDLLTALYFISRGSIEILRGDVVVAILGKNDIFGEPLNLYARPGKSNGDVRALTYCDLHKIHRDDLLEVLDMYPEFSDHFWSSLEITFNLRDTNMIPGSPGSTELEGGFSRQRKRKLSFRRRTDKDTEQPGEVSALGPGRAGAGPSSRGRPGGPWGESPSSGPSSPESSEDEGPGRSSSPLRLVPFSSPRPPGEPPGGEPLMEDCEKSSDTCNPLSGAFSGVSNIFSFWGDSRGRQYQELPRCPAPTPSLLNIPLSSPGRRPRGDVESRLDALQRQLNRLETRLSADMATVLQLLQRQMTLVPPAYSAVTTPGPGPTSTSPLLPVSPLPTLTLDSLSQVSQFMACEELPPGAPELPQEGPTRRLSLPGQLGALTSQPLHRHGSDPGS

[5] = Half life in monkey liver microsomes at 1 uM pre-incubated for 5 mins followed by NADP+ addition and measured up to 20 mins by LC-MS analysis; type: ADME, Macaca mulatta, Microsome; conditions: rhesus monkey
[6] = Half life in BALB/c mouse liver microsomes at 1 uM pre-incubated for 5 mins followed by NADP+ addition and measured up to 20 mins by LC-MS analysis; type: ADME, Microsome; method in brief: as §2
[7] = Intrinsic clearance in rat liver microsomes at 1 uM pre-incubated for 5 mins followed by NADP+ addition and measured up to 20 mins by LC-MS analysis; type: ADME, Microsome; conditions: read-out: CLH
[8] = Intrinsic clearance in dog liver microsomes at 1 uM pre-incubated for 5 mins followed by NADP+ addition and measured up to 20 mins by LC-MS analysis; type: ADME, Canis lupus familiaris, Microsome; conditions: read-out: CLH
[9] = Intrinsic clearance in BALB/c mouse liver microsomes at 1 uM pre-incubated for 5 mins followed by NADP+ addition and measured up to 20 mins by LC-MS analysis; type: ADME, Microsome; conditions: read-out: CLH; method in brief: as §2
[10] = Intrinsic clearance in human liver microsomes at 1 uM pre-incubated for 5 min followed by NADP+ addition and measured up to 20 mins by LC-MS analysis; type: ADME, Microsome; conditions: read-out: CLH; method in brief: as §2
[11] = Half life in rat liver microsomes at 1 uM pre-incubated for 5 mins followed by NADP+ addition and measured up to 20 mins by LC-MS analysis; type: ADME, Microsome
[12] = Half life in dog liver microsomes at 1 uM pre-incubated for 5 mins followed by NADP+ addition and measured up to 20 mins by LC-MS analysis; type: ADME, Canis lupus familiaris, Microsome
ARH-77 = assay: Antitumour activity against human ARH77 cells xenografted in nude mouse assessed as tumor growth at 5mg/kg, iv dosed at day 1 ,4, 8 ,11, 15 and 18 for 3 weeks and measured every 2 days by caliper method relative to control; type: functional
Method in brief: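 Nude mice given subcutaneous 1 × 10^7 ARH77 cells. Randomized at mean tumour 100-150 mm3 into treatment and control groups, n = 5. Dosed i.v. 5 mg/kg on days 1, 4, 8, 11, 15 and 18 for 3 weeks. Tumours sized by caliper, V = length×width²/2, RTV = Vt/V0. T/C% = mean RTV treated / mean RTV control × 100.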

Row | SMILES | IC50 ([1]; read-out: IC50) [nM] | IC50 (RPMI-8226) [nM] | IC50 (U-266) [nM] | further results
1 | Cc1cc(C(=O)N[C@@H](CCc2ccccc2)C(=O)N[C@@H](Cc2cscn2)C(=O)N[C@@H](Cc2ccccc2)C(=O)N[C@@H](CC(C)C)C(=O)[C@@]2(C)CO2)no1 |  |  |  | IC50 [1]: Not Active
2 | COC[C@H](NC(=O)c1cc(C)on1)C(=O)NCC(=O)N[C@@H](Cc1ccccc1)C(=O)N[C@@H](CC(C)C)C(=O)[C@@]1(C)CO1 |  |  |  | IC50 [1]: Not Active
3 | Cc1cc(C(=O)N[C@@H](CCc2ccccc2)C(=O)N[C@@H](Cc2ccccn2)C(=O)N[C@@H](Cc2ccccc2)C(=O)N[C@@H](CC(C)C)C(=O)[C@@]2(C)CO2)no1 |  |  |  | IC50 [1]: Not Active
4 | CCCC[C@H](NC(=O)[C@H](CC(C)C)NC(=O)[C@H](CCc1ccccc1)NC(=O)CN1CCOCC1)C(=O)N[C@@H](CC(C)C)C(=O)[C@@]1(C)CO1 | 162 |  |  | 
5 | CC[C@H](NC(=O)[C@H](CC(C)C)NC(=O)[C@H](CCc1ccccc1)NC(=O)CN1CCOCC1)C(=O)N[C@@H](CC(C)C)C(=O)[C@@]1(C)CO1 | 98.2 |  |  | 
6 | Cc1cc(C(=O)N[C@H](C(=O)N[C@@H](CC(C)C)C(=O)N[C@@H](Cc2ccccc2)C(=O)N[C@@H](CC(C)C)C(=O)[C@@]2(C)CO2)C2CC2)no1 | 43.1 |  |  | 
7 | CC(C)C[C@H](NC(=O)[C@H](CCc1ccccc1)NC(=O)CN1CCOCC1)C(=O)NCC(=O)N[C@@H](CC(C)C)C(=O)[C@@]1(C)CO1 |  |  |  | IC50 [1]: Not Active
8 | CC(C)C[C@H](NC(=O)[C@H](Cc1cc2ccccc2s1)NC(=O)CN1CCOCC1)C(=O)N[C@@H](Cc1ccccc1)C(=O)N[C@@H](CC(C)C)C(=O)[C@@]1(C)CO1 | 34.1 | 53.8 | 33.2 | 
9 | CC(C)C[C@H](NC(=O)[C@H](Cc1ccsc1)NC(=O)CN1CCOCC1)C(=O)N[C@@H](Cc1ccccc1)C(=O)N[C@@H](CC(C)C)C(=O)[C@@]1(C)CO1 | 44.9 | 34.6 | 23.8 | 
10 | CC(C)C[C@H](NC(=O)[C@H](CCc1ccccc1)NC(=O)CN1CCOCC1)C(=O)N[C@@H](Cc1cc2ccccc2s1)C(=O)N[C@@H](CC(C)C)C(=O)[C@@]1(C)CO1 | 37.5 | 86.6 | 80.5 | 
11 | CC(C)C[C@H](NC(=O)[C@H](CCc1ccccc1)NC(=O)CN1CCOCC1)C(=O)N[C@@H](Cc1ccccc1)C(=O)N[C@@H](CC(C)C)C(=O)[C@@]1(C)CO1 [CARFILZOMIB] |  | 39.1 | 35.7 | half-life at 1 µM [2]: 17.2 s; microsomal CLint at 1 µM [3]: > 1390 µL/min/mg; IC50 [4]: 92100 nM; half-life at 1 µM [5]: < 60 s; half-life at 1 µM [6]: 20.4 s; microsomal CLint at 1 µM [7]: 2230 µL/min/mg; microsomal CLint at 1 µM [8]: 5670 µL/min/mg; microsomal CLint at 1 µM [9]: 4100 µL/min/mg; microsomal CLint at 1 µM [10]: 4850 µL/min/mg; half-life at 1 µM [11]: 37.2 s; half-life at 1 µM [12]: 14.6 s; T/C (ARH-77): 34.6%

The next lines start with results.

Row | IC50 ([1]; read-out: IC50) [nM] | SMILES | IC50 (RPMI-8226) [nM] | IC50 (U-266) [nM] | further results
12 | 140 | CC(C)C[C@H](NC(=O)[C@H](CCc1ccccc1)NC(=O)CN1CCOCC1)C(=O)N[C@@H](Cc1ccccc1)C(=O)N[C@@H](Cc1ccccc1)C(=O)[C@@]1(C)CO1 |  |  | 
13 | 60.7 | Cc1cc(C(=O)N[C@@H](Cc2ccccn2)C(=O)N[C@@H](CC(C)C)C(=O)N[C@@H](Cc2ccccc2)C(=O)N[C@@H](CC(C)C)C(=O)[C@@]2(C)CO2)no1 |  |  | 
14 | 52.2 | CCCC[C@H](NC(=O)[C@H](Cc1ccccc1)NC(=O)[C@H](CC(C)C)NC(=O)[C@H](CCc1ccccc1)NC(=O)CN1CCOCC1)C(=O)[C@@]1(C)CO1 |  |  | 
15 | 36.8 | CC[C@H](NC(=O)[C@H](CCc1ccccc1)NC(=O)c1cc(C)on1)C(=O)N[C@@H](Cc1ccccc1)C(=O)N[C@@H](CC(C)C)C(=O)[C@@]1(C)CO1 | 47 | 45.5 | 
16 | 50.9 | COC[C@H](NC(=O)[C@H](CCc1ccccc1)NC(=O)c1cc(C)on1)C(=O)N[C@@H](Cc1ccccc1)C(=O)N[C@@H](CC(C)C)C(=O)[C@@]1(C)CO1 |  |  | 
